FLuc inhib CS = counter-screen for luciferase assay inhibitors: firefly luciferase inhibition | P08659 | ATPLite firefly luciferase biochemical luminescence, 10 min | inhibition, % at 10 µM | 1.5% of 200,000 active;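 active means inhibition above about 50% when tested at 10 µM, limit read from the data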
Target sequence (P08659 whole entry, looked up): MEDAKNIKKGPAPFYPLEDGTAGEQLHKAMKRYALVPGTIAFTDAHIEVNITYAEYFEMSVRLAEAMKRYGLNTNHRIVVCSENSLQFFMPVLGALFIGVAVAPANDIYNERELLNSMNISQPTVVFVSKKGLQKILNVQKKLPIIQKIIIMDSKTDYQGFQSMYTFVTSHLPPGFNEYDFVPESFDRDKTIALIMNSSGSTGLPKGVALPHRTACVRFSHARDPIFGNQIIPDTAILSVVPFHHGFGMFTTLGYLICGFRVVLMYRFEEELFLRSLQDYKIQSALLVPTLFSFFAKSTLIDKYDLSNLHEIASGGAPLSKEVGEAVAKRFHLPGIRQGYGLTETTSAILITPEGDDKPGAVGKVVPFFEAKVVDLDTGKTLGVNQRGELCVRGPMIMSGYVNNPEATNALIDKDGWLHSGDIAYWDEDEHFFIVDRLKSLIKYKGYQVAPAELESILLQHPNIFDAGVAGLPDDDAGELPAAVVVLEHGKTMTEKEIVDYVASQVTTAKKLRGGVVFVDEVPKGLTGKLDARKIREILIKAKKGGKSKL
FLuc stim CS = firefly luciferase counter-screen for stimulation assays; 200,000 tested, under 10 active; ATPlite luciferase biochemical, luminescence, 10 min; 0 = ATP-free wells, 1 = DMSO control; activation factor at 10 µM; P08659;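 active means luciferase activation factor, scaled between plate controls, of at least 2 with compound at 10 µM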
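System: cell-free luciferase reagent; medium: PBS as buffer for the ATP substrate; doses: test compounds dosed from 2 mM stocks in 100% DMSO; incubation: 10 min, room temperature; measured by: luminescence from luciferase reaction; read-out: luciferase activation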
STAT3 activator = increases IL-6 driven STAT3 reporter signal | U3A cells, IL-6 STAT3-luciferase reporter, luminescence; 100% = signal with IL-6 EC80 alone | activation (% of control), % at 5.6 µM | 0.91% of 190,000 active | AID 871;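 active means activation above the screen-wide mean of compound activation plus 3 SD, cut at about 130% in these data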;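 further: 0% = background luminescence of wells with medium and substrate only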
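Test system: human U3A cells carrying STAT3-luciferase construct; control set: IL-6-only wells as 100% reference; timing: compound pre-incubation 1 h before IL-6, then 6 h stimulation at 37 °C; also added: IL-6 stimulus at 33 ng/mL final; evaluation: % activation versus median of IL-6-stimulated wells; detection: reporter luminescence signal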
STAT1 blocker = reduces IFN-gamma driven STAT1 reporter signal; 0.35% of 200,000 active; inhibition, % at 5.5 µM; NIH 3T3 STAT1-luciferase reporter, luminescence; AID 920;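 active means inhibition above a set limit, the mean inhibition across all tested compounds plus 3 SD, cut at about 34% in these data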;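 further: 0% = IFN-gamma with DMSO and 100% = IFN-gamma with 300 µM nifuroxazide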
STAT3 inh = reduces IL-6 driven STAT3 reporter signal; inhibition, % at 5.5 µM; AID 862; U3A cells, IL-6 STAT3-luciferase reporter, luminescence; host cell line lacks STAT1; 0.89% of 190,000 active;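 active means inhibition above the mean inhibition across all screened compounds plus 3 SD, cut at about 44% in these data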;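 further: 0% = DMSO only wells and 100% = 100 µM nifuroxazide control wells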
STAT1 act = activators of IFN-gamma induced STAT1 signaling; NIH 3T3 STAT1-luciferase reporter, luminescence; 100% = IFN-gamma alone, no compound; activation (% of control), % at 5.5 µM; 2.6% of 200,000 active;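 active means activation above the screen-wide mean activation plus 3 SD, cut at about 130% in these data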;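 further: raw ratio to IFN-gamma control signal so 100% means no change and 0% no light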
An asterisk follows results filed as active; . = no result shown. Shown are actives, neighbours in structure and some others; about 4.9% of the full set was active somewhere.

SMILES	FLuc inhib CS	FLuc stim CS	STAT3 activator	STAT1 blocker	STAT3 inh	STAT1 act
CCOC(=O)c1ccc2nc(C)c(CCC(C)=O)c(Cl)c2c1	-1	1	94	-32	14	129*
Cc1nc2c(C(=O)N3CCCCC3)cnn2c(C)c1Cc1ccccc1F	21	0.8	121	-41	-14	138*
COc1ccc(OCCCC(=O)Nc2ccc3c(c2)OCO3)cc1	-8	1.1	102	-1	1	101
CCN(CC)c1ncnc2c1cnn2Cc1ccc(Cl)cc1	3	1	96	5	6	96
O=C(Nc1nc2ccccc2[nH]1)C12CC3CC(CC(C3)C1)C2	50*	0.5	100	-35	6	132*
CN(Cc1cccs1)C(=O)CCc1c[nH]c2ccccc12	0	1	78	-5	30	102
COc1ccccc1N1CCN(C(=O)Cn2nc3n(C)c4ccccc4n3c(=O)c2=O)CC1	-2	1	104	-4	1	104
Cc1ccc(N=Cc2ccc(N(C)C)cc2)cc1	5	0.9	103	0	1	100
COC(=O)c1c(NC(=O)c2nc3ccccc3s2)sc2c1CCN(C(C)=O)C2	-2	1	115	-11	-8	110
COc1cc([N+](=O)[O-])cc2sc(NC(=O)C(C)(C)C)nc12	-3	1	107	-21	-4	116
COc1cc(/C=C2\CC/C(=C\c3cc(OC)c(OC)c(OC)c3)C2=O)cc(OC)c1OC	-6	1.1	111	0	-13	100
CC(=O)Nc1nc(=O)c2ccccc2s1	1	1	91	4	13	96
O=C(Nc1nc(-c2cccs2)cs1)c1ccc(S(=O)(=O)N2CCCC2)cc1	-4	1	84	11	22	90
Cc1c(C(=O)O)cccc1-c1ccc(/C=C2/NC(=O)N(c3ccccc3)C2=O)o1	0	1	110	-36	-8	131*
O=C(O)C(=O)/C(=C\c1ccc(Cl)cc1)c1ccc2ccccc2n1	-2	1	147*	-34	-45	130*
C/C(=N\OC(=O)c1ccccc1F)c1nccs1	85*	0.2	101	6	9	94
O=C(NCCc1ccccc1)Nc1ccc(Cl)cc1	-5	1.1	107	-53	-8	147*
CCc1ccc2nc(NC(=O)c3cc(C)on3)sc2c1	44	0.6	95	-36	12	133*
Cc1ccc(NC(=O)c2cnccn2)cc1	26	0.7	89	-40	18	134*
CC(C)(C)c1ccc(C(=O)CS(=O)(=O)c2ccccc2)cc1	54*	0.5	120	3	-19	97
COc1ccc(CN(CCC(c2ccccc2)c2ccc(OC(C)C)cc2)C(=O)CCl)cc1OC (stereo not drawn)	-6	1.1	99	3	5	97
O=C(CSc1ccccc1)Nc1ccc(-c2nc3ccccc3[nH]2)cc1	38	0.6	116	-34	-25	131*
O=C(NCc1ccccn1)C(=O)N/N=C/c1ccc2c(c1)OCO2	6	0.9	103	-18	0	115
O=C(Nc1ccc(N2CCOCC2)c(Cl)c1)c1ccc([N+](=O)[O-])o1	11	0.9	101	-32	4	129*
Cc1nn(-c2ccccc2Cl)c(Cl)c1/C=N/Nc1nc2ccccc2s1	81*	0.2	39	34	73*	70
SMILES	FLuc inhib CS	FLuc stim CS	STAT3 activator	STAT1 blocker	STAT3 inh	STAT1 act
N/C(=N\OC(=O)c1ccccc1[N+](=O)[O-])c1cccnc1	37	0.6	112	-16	-3	110
Cc1ccccc1S(=O)(=O)/N=C(/c1ccccc1)N1CCOCC1	-8	1.1	100	-6	7	103
Cc1ccc(CS(=O)(=O)c2ccccc2-c2nnc(-c3ccc(Cl)cc3)o2)cc1	-4	1	102	-3	8	102
CCCCC(=O)O[C@]1(C(=O)CO)CC[C@H]2[C@@H]3CCC4=CC(=O)CC[C@]4(C)[C@H]3[C@@H](O)C[C@@]21C	-4	1	103	-21	-2	119
CC(=O)c1c(C)[nH]c(C(=O)Nc2ccccc2N2CCOCC2)c1C	-6	1.1	88	-1	17	101
O=C(Nc1ccc(CSc2ccccc2)cc1)c1ccccc1	-2	1	108	-16	-5	113
CC1(C)CC(=O)C(N=Nc2cc(Cl)c(Cl)c(Cl)c2)=C(O)C1	-2	1	102	2	6	98
CC(Nc1[nH]c(=O)n(C)c(=O)c1N=O)c1ccccc1 (stereo not drawn)	2	1	102	2	-2	97
